{"data": "Measured values of several laboratories", "note": "pIC50: −log10 of the molar value."}
{"Compound": "Cc1cn([C@H]2C[C@H](N=[N+]=[N-])[C@@H](CO)O2)c(=O)[nH]c1=O", "cell line": "human PBMC", "assay": "cell growth or viability", "quantity": "CC50", "result": "> 100 µM"}
{"Compound": "CC(C)/N=C(\\N)c1ccc(NC(=O)c2ccc(C(=O)Nc3ccc(/C(N)=N/C(C)C)cc3)cc2)cc1", "cell line": "K562", "assay": "cell growth or viability", "quantity": "pIC50", "result": 4.41}
{"Compound": "C#C[C@]1(COP(=O)(O)OP(=O)(O)OP(=O)(O)O)O[C@@H](n2cnc3c(N)nc(F)nc32)C[C@@H]1O", "cell line": "human PBMC", "system": "plasma", "conditions": "oral, 5 mg, single dose", "quantity": "half-life", "result": "126 h"}
{"Compound": "C=C(C)C(O)Cc1c(O)c(CC=C(C)C)c2occ(-c3ccc(O)cc3)c(=O)c2c1O (centres unmarked)", "cell line": "K562", "assay": "cell growth or viability, MTT", "conditions": "100 µg/mL", "quantity": "viability", "result": "71.7%"}
{"Compound": "COc1ccccc1CN[C@H]1C2CCN(CC2)[C@H]1C(c1ccccc1)c1ccccc1", "cell line": "human PBMC", "assay": "cell growth or viability, MTS", "quantity": "CC50", "result": "> 25 µM"}
{"Compound": "O=C(O)c1cccc2ccccc12", "cell line": "K562", "assay": "cell growth or viability", "quantity": "pIC50", "result": "< 3.13"}
{"Compound": "N[C@@H](CC(=O)N1CCN(C(c2ccc(F)cc2)c2ccc(F)cc2)CC1)C(=O)N1Cc2ccccc2C1", "cell line": "K562", "assay": "cell growth or viability, ATP luminescence", "conditions": "60 µM", "quantity": "viability", "result": "7%"}
{"Compound": "CC(C)=CCc1c(O)c(CC=C(C)C)c2occ(-c3ccc(O)cc3)c(=O)c2c1O", "cell line": "K562", "assay": "cell growth or viability, MTT", "conditions": "100 µg/mL", "quantity": "viability", "result": "94%"}
{"Compound": "Clc1ccc(COc2cncc(-c3cnn(C4CCNCC4)c3)c2)c(Cl)c1", "cell line": "MDCK", "system": "Caco-2", "quantity": "Papp", "result": "10.9 ×10⁻⁶ cm/s"}
{"Compound": "Cc1ccc2cccc(C(=O)O)c2c1", "cell line": "K562", "assay": "cell growth or viability", "quantity": "pIC50", "result": "< 3.16"}
{"Compound": "CC[C@@H](C)[C@H](N)C(=O)N1Cc2ccccc2C1", "cell line": "K562", "assay": "cell growth or viability, ATP luminescence", "conditions": "60 µM", "quantity": "viability", "result": "92%"}
